Test results taken from ChEMBL document CHEMBL1811864 (Bioorg Med Chem, 2011).

Experiments:
[1] = molecular target: T1, Transcriptional activator protein LasR (Pseudomonas aeruginosa (strain ATCC 15692 / PAO1 / 1C / PRS 101 / LMG12228)) (UniProt P25084); test: Antagonist activity at Pseudomonas aeruginosa PAO1 MW1 (pUM15) LasR assessed as inhibition of OdDHL-induced quorum sensing activation at 10 uM after 8 hrs by […] relative to untreated control; format: functional
T1 sequence (whole entry): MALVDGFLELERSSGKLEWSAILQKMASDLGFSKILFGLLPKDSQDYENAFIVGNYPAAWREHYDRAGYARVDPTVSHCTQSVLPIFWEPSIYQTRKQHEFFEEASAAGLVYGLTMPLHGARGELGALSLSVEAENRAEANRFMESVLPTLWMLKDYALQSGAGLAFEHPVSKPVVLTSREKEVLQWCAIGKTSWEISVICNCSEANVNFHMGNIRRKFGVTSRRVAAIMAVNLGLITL
Outline: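 P. aeruginosa PAO1 MW1 (pUM15) lacks functional LasI and carries a LasR-responsive promoter driving YFP, so fluorescence is the read-out. Compounds were tested at 10 µM. […] Background from wells with no compound or AHL was subtracted. Assays were done in triplicate.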

[2] = system: Escherichia coli DH5[alpha]; test: Antagonist activity at Escherichia coli DH5alpha (pJN105L + pSC11) LasR assessed as inhibition of OdDHL-induced quorum sensing activation at 10 uM after 8 hrs by beta-galactosidase reporter gene assay relative to untreated control; format: functional
[3] = system: Escherichia coli DH5[alpha]; test: Agonist activity at Escherichia coli DH5alpha (pJN105L + pSC11) LasR at 10 uM after 8 hrs by beta-galactosidase reporter gene assay relative to OdDHL; format: functional
[4] = Antagonist activity at Escherichia coli DH5alpha (pJN105L + pSC11) LasR assessed as inhibition of OdDHL-induced quorum sensing activation after 8 hrs by beta-galactosidase reporter gene assay; format: functional, Escherichia coli DH5[alpha]
[5] = molecular target: T2, Transcriptional activator protein LuxR (Aliivibrio fischeri) (UniProt P12746); test: Antagonist activity at Vibrio fischeri ESI 114 (delta-LuxI) LuxR assessed as inhibition of […]-induced quorum sensing activation at 10 uM after 8 hrs by […] relative to untreated control; format: functional
T2 sequence (whole entry): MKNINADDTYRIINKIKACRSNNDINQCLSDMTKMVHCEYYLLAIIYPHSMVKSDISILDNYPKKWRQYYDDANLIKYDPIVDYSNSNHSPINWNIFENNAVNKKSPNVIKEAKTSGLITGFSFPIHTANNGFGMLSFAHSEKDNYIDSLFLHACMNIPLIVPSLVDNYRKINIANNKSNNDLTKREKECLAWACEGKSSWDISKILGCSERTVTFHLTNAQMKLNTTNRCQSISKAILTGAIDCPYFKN

[6] = molecular target: T2, Transcriptional activator protein LuxR (Aliivibrio fischeri); test: Agonist activity at Vibrio fischeri ESI 114 (delta-LuxI) LuxR at 10 uM after 8 hrs by […] relative to […]; format: functional
Outline: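 V. fischeri ESI 114 lacking LuxI synthase but keeping its native lux operon; LuxR activity read as luminescence. Compounds were screened at 10 µM alone, without native AHL. Signal was normalized to the native-ligand positive control.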

[7] = molecular target: T3, Transcriptional activator protein TraR (Agrobacterium tumefaciens) (UniProt P33905); test: Antagonist activity at Agrobacterium tumefaciens WCF (pCF372) TraR assessed as inhibition of […]-induced quorum sensing activation at 10 uM after 8 hrs by beta-galactosidase reporter gene assay relative to untreated control; format: functional
T3 sequence (whole entry): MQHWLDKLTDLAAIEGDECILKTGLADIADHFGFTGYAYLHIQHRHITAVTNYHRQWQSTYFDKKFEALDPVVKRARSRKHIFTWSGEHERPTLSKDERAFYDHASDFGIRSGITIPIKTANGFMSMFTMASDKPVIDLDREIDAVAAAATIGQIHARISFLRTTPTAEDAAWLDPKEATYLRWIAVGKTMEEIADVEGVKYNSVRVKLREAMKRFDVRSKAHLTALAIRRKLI

[8] = molecular target: T3, Transcriptional activator protein TraR (Agrobacterium tumefaciens); test: Agonist activity at Agrobacterium tumefaciens WCF (pCF372) TraR at 10 uM after 8 hrs by beta-galactosidase reporter gene assay relative to […]; format: functional
[9] = system: Pseudomonas aeruginosa; test: Growth inhibition of Pseudomonas aeruginosa PAO1 MW1 (pUM15) at 10 uM after 4 to 16 hrs; format: organism-based; conditions: in vivo
Outline: (§1)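 Bacterial growth was monitored over the reporter gene assay time course (4–16 h) with compounds at 10 µM.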

[10] = system: Escherichia coli; test: Growth inhibition of Escherichia coli DH5alpha (pJN105L + pSC11) at 10 uM after 4 to 16 hrs; format: organism-based, DH5[alpha]; conditions: in vivo; outline: as §1
[11] = system: Aliivibrio fischeri; test: Growth inhibition of Vibrio fischeri ESI 114 (delta-LuxI) at 10 uM after 4 to 16 hrs; format: organism-based; conditions: in vivo; outline: as §1
[12] = system: Agrobacterium tumefaciens; test: Growth inhibition of Agrobacterium tumefaciens WCF (pCF372) at 10 uM after 4 to 16 hrs; format: organism-based; conditions: in vivo; outline: as §1
[13] = molecular target: T1, Transcriptional activator protein LasR (Pseudomonas aeruginosa (strain ATCC 15692 / PAO1 / 1C / PRS 101 / LMG12228)); test: Agonist activity at Pseudomonas aeruginosa PAO1 MW1 (pUM15) LasR at 10 uM after 8 hrs by YFP fluorescence reporter gene assay relative to OdDHL
[14] = molecular target: T4, Transcriptional activator protein LuxR (Aliivibrio fischeri, UniProt P12746); test: Antagonist activity at Vibrio fischeri ESI 114 (delta-LuxI) LuxR assessed as inhibition of OHHL-induced quorum sensing activation after 8 hrs by […]
T4 sequence (P12746 whole entry): T2 sequence (whole entry)

[15] = Agonist activity at Escherichia coli DH5alpha (pJN105L + pSC11) LasR after 8 hrs by beta-galactosidase reporter gene assay relative to OdDHL; format: functional, Escherichia coli DH5[alpha]
[16] = molecular target: T5, Transcriptional activator protein LasR (Pseudomonas aeruginosa (strain ATCC 15692 / PAO1 / 1C / PRS 101 / LMG12228), UniProt P25084); test: Agonist activity at Pseudomonas aeruginosa PAO1 MW1 (pUM15) LasR after 8 hrs by YFP fluorescence reporter gene assay relative to OdDHL
T5 sequence (P25084 whole entry): T1 sequence (whole entry)

Structure (SMILES)	inhibition [1] [%]	inhibition [2] [%]	Activity [3] [%]	IC50 [4] [µM]	inhibition [5] [%]	Activity [6] [%]	inhibition [7] [%]	Activity [8] [%]	Activity [9]	Activity [10]	Activity [11]	Activity [12]	Activity [13] [%]	IC50 [14] [µM]	EC50 [15] [µM]	EC50 [16] [µM]
CCCCCCCC(=O)N[C@H]1CCSC1=O	-7	64	85	0.14	80	0	99	0	Non-toxic	Non-toxic	Non-toxic	Non-toxic	0	0.13	–	–
COc1ccc(CC(=O)N[C@H]2CCSC2=O)cc1	–	51	1	7.2	70	1	–	0	Non-toxic	Non-toxic	Non-toxic	Non-toxic	7	–	–	–
O=C(Cc1ccc(-c2ccccc2)cc1)NC1CCSC1=O (racemic)	–	45	–	–	85	0	26	11	Non-toxic	Non-toxic	Non-toxic	Non-toxic	1	–	–	–
CCCCCC(=O)N[C@H]1CCSC1=O	–	59	1	1.1	93	0	–	0	Non-toxic	Non-toxic	Non-toxic	Non-toxic	20	0.84	–	–
O=C(CCc1cc2ccccc2[nH]1)N[C@H]1CCSC1=O	-7	16	4	–	68	0	–	0	Non-toxic	Non-toxic	Non-toxic	Non-toxic	10	–	1.8	–
O=C(Cc1ccc(-c2ccccc2)cc1)N[C@H]1CCSC1=O	–	56	9	2.9	98	0	9	0	Non-toxic	Non-toxic	Non-toxic	Non-toxic	3	0.35	–	–
O=C(CCc1cc2ccccc2[nH]1)NC1CCSC1=O (racemic)	–	54	72	–	75	0	–	6	Non-toxic	Non-toxic	Non-toxic	Non-toxic	3	–	–	–
O=C(Cc1ccc(Br)cc1)NC1CCSC1=O (racemic)	–	68	8	–	91	0	25	1	Non-toxic	Non-toxic	Non-toxic	Non-toxic	5	–	–	–
O=C(Cc1cccc([N+](=O)[O-])c1)NC1CCSC1=O (racemic)	–	-3	81	–	30	26	30	0	Non-toxic	Non-toxic	Non-toxic	Non-toxic	3	–	–	–
CCCCCCCCCCCC(=O)N[C@H]1CCSC1=O	–	–	94	–	57	0	6	0	Non-toxic	Non-toxic	Non-toxic	Non-toxic	42	–	1.9	21
CCCC(=O)N[C@H]1CCSC1=O	–	17	4	–	42	0	–	0	Non-toxic	Non-toxic	Non-toxic	Non-toxic	22	–	–	–
O=C(Cc1ccccc1)NC1CCSC1=O (racemic)	–	61	3	–	30	0	13	0	Non-toxic	Non-toxic	Non-toxic	Non-toxic	17	–	–	–
O=C(Cc1ccc(Br)cc1)N[C@H]1CCSC1=O	–	80	2	0.4	97	0	–	0	Non-toxic	Non-toxic	Non-toxic	Non-toxic	8	0.77	–	–
CCCCCCCCCC(=O)CC(=O)NC1CCSC1=O (racemic)	–	–	102	–	91	0	51	1	Non-toxic	Non-toxic	Non-toxic	Non-toxic	127	–	–	–
COc1ccc(CC(=O)NC2CCSC2=O)cc1 (racemic)	–	48	0	–	59	0	–	–	Non-toxic	Non-toxic	Non-toxic	Non-toxic	4	–	–	–
O=C(Cc1ccccc1)N[C@H]1CCSC1=O	–	65	2	2.5	34	0	–	3	Non-toxic	Non-toxic	Non-toxic	Non-toxic	2	–	–	–
